Measured values published in ChEMBL document CHEMBL1148756, “Discovery of 3,3'-(2,4-diaminopteridine-6,7-diyl)diphenol as an isozyme-selective inhibitor of PI3K for the treatment of ischemia reperfusion injury associated with myocardial infarction” (J Med Chem, 2007).
Calls of active or inactive are those of the source. The rule behind the calls is not given here.

Assays:
[1] = target: Phosphatidylinositol 4,5-bisphosphate 3-kinase catalytic subunit gamma isoform (Homo sapiens, UniProt P48736); test: Inhibition of recombinant PI3Kgamma
How it was run: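 Luminescence kinase assay with recombinant PI3K p120 gamma (250-500 ng/well), ambient temperature, in 20 mM Tris pH 7.4, 4 mM MgCl2, 10 mM NaCl, 50 µM PIP2 substrate. Compound added in DMSO at 100 to 0.001 µM final. ATP added from a 3 µM stock. Stopped after 90 min with Kinase-Glo and read by luminescence. IC50 from nonlinear curve fit.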

[2] = Plasma concentration in Sprague-Dawley rat at 0.5 mg/kg, iv; type: ADME, organism-based; parameters: dose 0.5 mg/kg, route intravenous
How it was run: (§1)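 Male Sprague-Dawley rats (200-250 g, N = 5 per dose) were given a single iv tail bolus of 0.5 or 5 mg/kg in aqueous 9.5% Captisol. Jugular-catheter blood was drawn at 5, 15, 30 min and 1, 2, 4, 6, 8, 24 h. Plasma was acetonitrile-extracted and quantified by LC/MS/MS (calibration 1-10 000 ng/mL). Parameters were derived noncompartmentally, with CL = dose/AUC(0-inf) and Vdss = CL × MRT.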

[3] = Plasma concentration in Sprague-Dawley rat at 5.0 mg/kg, iv; type: ADME, organism-based; parameters: dose 5 mg/kg, route intravenous; how it was run: as §1
[4] = Cmax in Sprague-Dawley rat at 0.5 mg/kg, iv; type: ADME, organism-based; parameters: dose 0.5 mg/kg, route intravenous; conditions: in vivo; how it was run: as §1
[5] = Cmax in Sprague-Dawley rat at 5.0 mg/kg, iv; type: ADME, organism-based; parameters: dose 5 mg/kg, route intravenous; conditions: in vivo; how it was run: as §1
[6] = AUC (0 to infinity) in Sprague-Dawley rat at 0.5 mg/kg, iv; type: ADME, organism-based; parameters: time infinity, dose 0.5 mg/kg, route intravenous; conditions: plasma
How it was run: (§2)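 Male Sprague-Dawley rats (200-250 g, N = 5 per dose) given a single iv tail bolus in aqueous 9.5% Captisol. Serial plasma was taken via jugular catheter from 5 min to 24 h. Samples were acetonitrile-extracted with internal standard and quantified by LC/MS/MS (calibration 1-10 000 ng/mL). AUC(0-inf) came from noncompartmental analysis.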

[7] = AUC (0 to infinity) in Sprague-Dawley rat at 5.0 mg/kg, iv; type: ADME, organism-based; parameters: time infinity, dose 5 mg/kg, route intravenous; conditions: plasma; how it was run: as §2
[8] = Half life in Sprague-Dawley rat at 0.5 mg/kg, iv; type: ADME, organism-based; parameters: dose 0.5 mg/kg, route intravenous; conditions: in vivo; how it was run: as §1
[9] = Half life in Sprague-Dawley rat at 5.0 mg/kg, iv; type: ADME, organism-based; parameters: dose 5 mg/kg, route intravenous; conditions: in vivo; how it was run: as §1
[10] = Clearance in Sprague-Dawley rat at 0.5 mg/kg, iv; type: ADME, organism-based; parameters: dose 0.5 mg/kg, route intravenous; conditions: in vivo; how it was run: as §1
[11] = Clearance in Sprague-Dawley rat at 5.0 mg/kg, iv; type: ADME, organism-based; parameters: dose 5 mg/kg, route intravenous; conditions: in vivo; how it was run: as §1
[12] = Volume of distribution at steady state in Sprague-Dawley rat at 0.5 mg/kg, iv; type: ADME, organism-based; parameters: dose 0.5 mg/kg, route intravenous; conditions: in vivo, read-out: Vdss; how it was run: as §1
[13] = Volume of distribution at steady state in Sprague-Dawley rat at 5.0 mg/kg, iv; type: ADME, organism-based; parameters: dose 5 mg/kg, route intravenous; conditions: in vivo, read-out: Vdss; how it was run: as §1
HUVEC = test: Inhibition of VEGF-induced VE-cadherin phosphorylation in HUVEC cells by Western blot at 10 uM; type: cell-based; conditions: Homo sapiens
How it was run: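 Serum-starved HUVECs were pretreated for 15 min with compound (0.125-10 µM) or vehicle, then given 20 ng/mL recombinant VEGF for 5 min. RIPA lysates were loaded at equal protein (BCA, with β-actin as loading control) on SDS-PAGE. Blots were probed for phospho-VE-cadherin, stripped, and reprobed for total VE-cadherin.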

[14] = target: Serine/threonine-protein kinase mTOR (Homo sapiens) (UniProt P42345); test: Inhibition of VEGF-induced phosphorylation of mTOR at 10 uM
How it was run: (§3)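 HUVECs (passage 2-4) were serum-starved for 4 h in EBM-2, then exposed for 10 min to 20 ng/mL recombinant human VEGF with or without 10 µM compound in DMSO. Cells were PBS-rinsed and lysed in RIPA, and lysates were normalized by BCA. Samples were screened externally by Western-blot-based antibody panels covering 73 phosphorylated kinases.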

[15] = target: Ribosomal protein S6 kinase beta-1 (Homo sapiens) (UniProt P23443); test: Inhibition of VEGF-induced phosphorylation of p70S6 at 10 uM; how it was run: as §3
[16] = target: RAC-alpha serine/threonine-protein kinase (Homo sapiens) (UniProt P31749); test: Inhibition of FGF-induced AKT phosphorylation in HUVEC cells by Western blot at 10 uM; type: cell-based
How it was run: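 Serum-starved HUVECs were pretreated for 15 min with compound (0.125-10 µM) or vehicle, then stimulated for 5 min with 20 ng/mL recombinant bFGF. Cells were lysed in RIPA, protein was normalized by BCA, and lysates were run on SDS-PAGE. Blots were probed for phospho-Akt, stripped, and reprobed for total Akt.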

Sequence of Ribosomal protein S6 kinase beta-1 (Homo sapiens) (P23443 whole entry, looked up): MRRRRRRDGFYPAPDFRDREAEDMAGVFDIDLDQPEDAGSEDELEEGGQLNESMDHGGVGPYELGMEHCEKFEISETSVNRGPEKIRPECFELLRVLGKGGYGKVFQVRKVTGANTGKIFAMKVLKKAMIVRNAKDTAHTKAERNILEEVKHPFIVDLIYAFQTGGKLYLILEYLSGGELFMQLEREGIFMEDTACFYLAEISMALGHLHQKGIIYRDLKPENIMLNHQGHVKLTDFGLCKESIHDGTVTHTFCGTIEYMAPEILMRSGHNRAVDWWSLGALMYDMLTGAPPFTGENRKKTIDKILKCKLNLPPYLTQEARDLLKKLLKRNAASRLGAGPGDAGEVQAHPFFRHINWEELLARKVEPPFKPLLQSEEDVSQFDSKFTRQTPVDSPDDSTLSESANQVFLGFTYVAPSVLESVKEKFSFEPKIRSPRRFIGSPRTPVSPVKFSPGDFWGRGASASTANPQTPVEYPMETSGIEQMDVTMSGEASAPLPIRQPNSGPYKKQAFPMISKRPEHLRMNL
Sequence of RAC-alpha serine/threonine-protein kinase (Homo sapiens) (P31749 whole entry): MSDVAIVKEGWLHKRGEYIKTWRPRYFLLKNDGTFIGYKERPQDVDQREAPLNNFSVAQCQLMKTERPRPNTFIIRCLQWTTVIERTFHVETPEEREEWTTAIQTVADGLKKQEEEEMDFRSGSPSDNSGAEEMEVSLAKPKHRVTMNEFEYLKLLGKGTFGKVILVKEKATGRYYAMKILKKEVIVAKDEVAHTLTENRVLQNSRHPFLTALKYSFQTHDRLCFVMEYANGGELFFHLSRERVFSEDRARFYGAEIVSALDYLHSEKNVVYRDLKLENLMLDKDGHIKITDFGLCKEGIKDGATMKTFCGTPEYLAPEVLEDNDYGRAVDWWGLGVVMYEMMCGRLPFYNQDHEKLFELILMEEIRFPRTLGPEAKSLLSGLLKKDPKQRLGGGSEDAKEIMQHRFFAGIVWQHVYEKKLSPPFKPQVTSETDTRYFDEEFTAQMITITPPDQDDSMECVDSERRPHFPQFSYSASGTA

Activity [1] | IC50 [1] | SMILES | also measured
inactive | – | Nc1cncc2nc(-c3ccc(O)cc3)c(-c3ccc(O)cc3)nc12 | –
inactive | – | Nc1ccc2nc(-c3ccc(O)cc3)c(-c3ccc(O)cc3)nc2n1 | –
inactive | – | Nc1ccc2nc(-c3cccc(O)c3)c(-c3cccc(O)c3)nc2n1 | –
– | 17 µM | Nc1ccc2nc(-c3cccc(O)c3)c(-c3cccc(O)c3)nc2c1 | –
– | 2.7 µM | Nc1nc(N)c2nc(-c3ccc(O)cc3)c(-c3ccc(O)cc3)nc2n1 | –
inactive | – | Nc1ccc2nc(-c3ccc(O)c(O)c3)c(-c3ccc(O)c(O)c3)nc2n1 | –
inactive | – | Nc1cncc2nc(-c3cccc(O)c3)c(-c3cccc(O)c3)nc12 | –
– | 4 µM | Nc1ncnc2nc(-c3ccc(O)cc3)c(-c3ccc(O)cc3)nc12 | –

Second part, the compound before the results:

SMILES | Activity [1] | IC50 [1] | also measured
Oc1cccc(-c2nc3nc(NCCCN4CCOCC4)nc(NCCCN4CCOCC4)c3nc2-c2cccc(O)c2)c1 | inactive | – | –
CCN(CC)CCOc1cccc(-c2nc3nc(N)nc(N)c3nc2-c2cccc(OCCN(CC)CC)c2)c1 | inactive | – | –
Nc1ncnc2nc(-c3ccc(O)c(O)c3)cnc12 | – | 5.1 µM | –
CCOP(=O)(OCC)Oc1cccc(-c2nc3nc(N)nc(N)c3nc2-c2cccc(OP(=O)(OCC)OCC)c2)c1 | inactive | – | –
Nc1nc(N)c2nc(-c3cccc(O)c3)c(-c3cccc(O)c3)nc2n1 [TG100-115] | – | – | C0 [2]: 713 ng/mL; C0 [3]: 7730 ng/mL; Cmax [4]: 363 ng/mL; Cmax [5]: 3330 ng/mL; AUC(0-inf) [6]: 124 ng·h/mL; AUC(0-inf) [7]: 1380 ng·h/mL; half-life [8]: 24 min; half-life [9]: 48 min; clearance [10]: 71 mL/min/kg; clearance [11]: 66 mL/min/kg; Vd [12]: 2.3 L/kg; Vd [13]: 4.4 L/kg; Activity (HUVEC): Active; Activity [14]: Active; Activity [15]: Active; Activity [16]: Dose-dependent effect
Oc1cccc(-c2nc3nc(O)nc(O)c3nc2-c2cccc(O)c2)c1 | – | 46 µM | –
Nc1nc(N)c2nc(-c3ccccc3)c(-c3ccccc3)nc2n1 | – | 8.5 µM | –
COc1cccc(-c2nc3nc(N)nc(N)c3nc2-c2cccc(OC)c2)c1 | – | 12.6 µM | –
Nc1nc(N)c2nc(-c3cccc(OCC(O)CO)c3)c(-c3cccc(OCC(O)CO)c3)nc2n1 (stereo unspecified) | – | 32.7 µM | –
Nc1ncnc2ncc(-c3ccc(O)c(O)c3)nc12 | – | 1.3 µM | –
Nc1nc(N)c2ncc(-c3cccc(O)c3)nc2n1 | – | 3 µM | –
Nc1nc(N)c2ncc(-c3ccc(O)c(O)c3)nc2n1 | – | 5.9 µM | –
Nc1nc(NCCCN2CCOCC2)c2nc(-c3cccc(O)c3)c(-c3cccc(O)c3)nc2n1 | – | 51 µM | –
Nc1ncnc2nc(-c3cccc(O)c3)c(-c3cccc(O)c3)nc12 | – | 4 µM | –
Nc1nc(N)c2nc(-c3ccc(O)cc3)cnc2n1 | – | 1.2 µM | –
Nc1nc(N)c2nc(-c3ccc(O)c(O)c3)cnc2n1 | – | 0.195 µM | –
Oc1cccc(-c2nc3cncnc3nc2-c2cccc(O)c2)c1 | – | 9 µM | –
Nc1nc(N)c2ncc(-c3ccc(O)cc3)nc2n1 | – | 4.7 µM | –
